Compound activity: PubChem BioAssay, several laboratories
PglD DTNB – inhibitors of Campylobacter jejuni PglD acetyltransferase; purified PglD enzyme, DTNB colorimetric CoA detection; inhibition, % at 12.5 µM; actives 0.098% (n = 360,000); AID 602405; in the data active = inhibition above about 16%, passing the limit was not always enough
PDI inh – PDI (human) enzyme inhibition | P07237 | inhibition, % at 10 µM | PDI insulin aggregation turbidity, A650, 90 min | actives 0.052% (n = 350,000);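 active = mean inhibition across replicates of 30% or more, whatever share of single replicates reach that level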
IMP-1 inh – inhibitors of Pseudomonas aeruginosa IMP-1 metallo-beta-lactamase; actives 0.45% (n = 290,000); inhibition, % at 5.6 µM; AID 1556; purified IMP-1, nitrocefin hydrolysis, epi-absorbance fluorescence;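 active = inhibition above the mean plus 3 SD of all compounds in the same screening run, cut at about 4.5% in these data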;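 also: 0% = IMP-1 with DMSO and 100% = DMSO wells lacking enzyme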
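Assay system: purified IMP-1; Quantity: IMP-1 0.2 nM before substrate addition; Medium: HEPES buffer pH 7.1 with ZnSO4 and Brij 35; Incubation: 15 min enzyme–compound preincubation, then 25 min nitrocefin reaction, 25 °C; Signal: fluorescence quenching readout, ex 480/em 530 nm; Controls: DMSO with and without IMP-1; Repeats: singlicate testing.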
PvdQ inh – blocks Pseudomonas aeruginosa PvdQ acylase activity | purified PvdQ acylase, fluorescence plate reader | inhibition, % at 10 µM | actives 0.063% (n = 340,000) | AID 488965; in the data active = inhibition above about 30%, passing the limit was not always enough;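 also: 0% = vehicle neutral wells and 100% = reference inhibitor wells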
VIM-2 inhibitor – blocks Pseudomonas aeruginosa VIM-2 metallo-beta-lactamase; AID 1527; inhibition, % at 5.6 µM; purified VIM-2, nitrocefin hydrolysis, epi-absorbance fluorescence; actives 0.89% (n = 290,000);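 active = inhibition above the mean of all tested compounds plus 3 SD, cutoff set per screening run, cut at about 7.5% in these data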;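 also: red hydrolysis product quenches plate fluorescence so inhibitors raise well fluorescence; 0% = enzyme with DMSO and 100% = DMSO without enzyme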
ERp5 inh – ERp5 (human) disulfide isomerase inhibition; inhibition, % at 9.99 µM; actives 0.05% (n = 350,000); Q15084; ERp5 insulin aggregation, absorbance 650 nm, 90 min; AID 651711;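 active = mean replicate inhibition above about 25%, with every replicate also reaching it, limit read from the data, passing the limit was not always enough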
Target sequence (Q15084 whole entry, looked up): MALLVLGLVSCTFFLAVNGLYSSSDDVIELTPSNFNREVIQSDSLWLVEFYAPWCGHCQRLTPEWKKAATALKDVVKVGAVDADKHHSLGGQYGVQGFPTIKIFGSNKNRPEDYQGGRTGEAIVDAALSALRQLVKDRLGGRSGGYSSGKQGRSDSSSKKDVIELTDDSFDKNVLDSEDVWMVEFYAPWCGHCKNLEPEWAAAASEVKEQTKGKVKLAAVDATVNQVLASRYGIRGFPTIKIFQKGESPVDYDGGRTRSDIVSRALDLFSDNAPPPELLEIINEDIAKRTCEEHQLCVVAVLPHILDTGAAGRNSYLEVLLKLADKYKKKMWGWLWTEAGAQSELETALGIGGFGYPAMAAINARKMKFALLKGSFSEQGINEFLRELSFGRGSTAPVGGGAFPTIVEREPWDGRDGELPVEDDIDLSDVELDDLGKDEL
VIM-2 inh confirm – VIM-2 inhibition, confirmation assay. shares compounds with IMP-1 inh. purified VIM-2 enzyme, nitrocefin absorbance. inhibition, % at 5.6 µM. actives 73% (n = 200). AID 1860; in the data active = inhibition above about 8%;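 also: 0% = enzyme with vehicle and 100% = no enzyme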
TEM-1 counter – blocks E. coli TEM-1 beta-lactamase, VIM-2 IMP-1 counter-screen. shares compounds with IMP-1 inh. nitrocefin absorbance inhibition. inhibition, % at 5.6 µM. actives 50% (n = 200); in the data active = inhibition above about 0.66%
IMP-1 confirm – confirmation of P. aeruginosa IMP-1 metallo-beta-lactamase inhibitors; inhibition, % at 5.6 µM; purified IMP-1 enzyme, absorbance substrate hydrolysis; actives 60% (n = 200); shares compounds with IMP-1 inh; in the data active = inhibition above about 4.9%;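 also: 0% = enzyme with vehicle and 100% = vehicle without enzyme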
Active calls of the source: *; · = no result given. Compounds with a hit are over-represented: about 1% of the library has one in this group of screens.

SMILES	PglD DTNB	PDI inh	IMP-1 inh	PvdQ inh	VIM-2 inhibitor	ERp5 inh	VIM-2 inh confirm	TEM-1 counter	IMP-1 confirm
CCCN1C(=O)c2cccc3c(N4CCCCC4)ccc(c23)C1=O	·	-1	24*	8	32*	·	12*	6.5*	5.5*
CN(/N=C/c1ccc(N(C)C)cc1)C1=NS(=O)(=O)c2ccccc21	-1	-2	24*	-14	52*	-1	29*	14*	24*
CCC[C@@H](CN1CCC[C@H]1CN1C(N)=NC[C@H]1C(C)C)N1C[C@@H]([C@H](C)CC)N(CCCC2CCCC2)C1=N	2	13	·	-2	·	13	·	·	·
COc1ccc(NC(=O)N(C)C[C@@H]2Oc3ccc(NS(=O)(=O)c4ccc(F)cc4)cc3CC(=O)N([C@@H](C)CO)C[C@@H]2C)cc1	·	·	·	·	·	1	·	·	·
CC(=O)N(c1cccc(C)c1)C1SC(=O)N(c2ccccc2)C1=O (stereo unspecified)	-3	-2	12*	-9	8.3*	·	9.0*	-5	18*
COc1ccc(CC(=O)Nc2cccc(-c3ccc4nnc(C)n4n3)c2)cc1	·	6	-3	-7	4	0	·	·	·
COc1ccc(-c2occ(C(=O)O)c2C(=O)O)cc1	-5	3	26*	-15	10*	·	18*	-4	22*
CN(C)c1ccc(/C=C/C(=O)c2cc(Cl)ccc2O)cc1	·	8	20*	-3	15*	-2	24*	35*	22*
C[n+]1cc(C(=O)N2CCCCC2)ccc1/C=C/c1c[nH]c2ccccc12	·	-2	4.9*	0	7	10	14*	0.5*	5.6*
Cc1ccc(NC(=O)C2C(c3ccccc3)C=CC(c3ccccc3)C2C(=O)O)cc1 (stereo unspecified)	6	9	85*	-1	46*	·	7	-4	61*
Nc1nnnn1CC(=O)N/N=C/c1cc([N+](=O)[O-])ccc1Cl	·	-13	0	-6	0	-23	·	·	·
C[C@@H]1CN([C@@H](C)CO)C(=O)c2cc(NS(=O)(=O)c3ccc(Cl)cc3)ccc2O[C@@H](C)CCCCO[C@H]1CN(C)C(=O)Cc1ccccc1	3	·	·	·	·	2	·	·	·
Cn1c2ccccc2c2cc(C(=O)NNS(=O)(=O)c3ccc(F)cc3)sc21	3	0	5.0*	-6	7	·	-1	-6	-2
Cc1ccc(NC(=O)Cc2ccc(Cl)cc2)nc1	-3	6	·	-15	·	3	·	·	·
O=C1/C(=C\c2cc(Cl)c(O)c(Cl)c2)SC(=S)N1Cc1ccccc1	-10	-4	18*	10	18*	1	18*	54*	14*
C[C@@H]1CN([C@H](C)CO)C(=O)Cc2cc(NC(=O)Cn3cnnn3)ccc2O[C@@H]1CN(C)C(=O)NC1CCCCC1	5	·	·	·	·	6	·	·	·
CC(C)(C)C1CCC(OC(=O)CN2CCCCC2)CC1 (stereo unspecified)	·	-4	-4	-8	-3	-1	·	·	·
O=C(CSc1nc2nc(-c3cccs3)cc(C(F)(F)F)c2c(=O)[nH]1)C(F)(F)F	-1	2	4.9*	-7	22*	0	26*	-3	3
Cc1nn(C)c(C)c1N1C(=O)c2cccc3c(N)ccc(c23)C1=O	-9	1	35*	3	31*	·	42*	55*	38*
COc1ccc2cc(C#N)c(SCC(=O)N3CCCC3)nc2c1	1	-7	-1	-10	-3	3	·	·	·
CCOc1ccc(-c2cc(C(=O)NCCCn3ccnc3)c3cc(Br)ccc3n2)cc1	1	-2	33*	-2	17*	-4	21*	-2	41*
O=C1CC(NCc2ccc3c(c2)OCO3)C(=O)N1CCc1ccccc1 (stereo unspecified)	-2	-2	42*	-5	47*	4	-2	-5	-4
COc1ccc(C(C)(C)C)cc1S(=O)(=O)N1CCC(C(N)=O)CC1	·	-5	-1	2	-2	·	·	·	·
COc1ccc(/C=C2\SC(=O)NC2=S)cc1OC	-3	-1	6.8*	-6	12*	6	3	-9	-5
CC(C)C(CCN1C(=O)c2ccccc2C1=O)c1ccco1 (stereo unspecified)	1	1	7.3*	-16	15*	·	33*	-1	19*
SMILES	PglD DTNB	PDI inh	IMP-1 inh	PvdQ inh	VIM-2 inhibitor	ERp5 inh	VIM-2 inh confirm	TEM-1 counter	IMP-1 confirm
O=C(C1CCOCC1)N1C[C@H]2[C@@H](c3ccccc31)[C@@H](CO)N2C(=O)c1ccccc1	6	·	·	·	·	0	·	·	·
CCN1C(=O)c2cccc3c(N)ccc(c23)C1=O	6	-16	43*	-6	48*	1	45*	51*	35*
O=C(CC(SCc1ccco1)c1ccc(O)cc1)c1cccs1 (stereo unspecified)	-6	-5	16*	-6	8	·	9.2*	-4	0
CCS(=O)(=O)N1CC2(CN(Cc3ccc4c(c3)OCO4)[C@@H](CO)c3c2c2ccc(OC)cc2n3C)C1	·	·	·	·	·	0	·	·	·
CN(C)C(=O)C[C@@H]1C=C[C@@H](NC(=O)C2CCOCC2)[C@H](CO)O1	·	·	·	·	·	-4	·	·	·
C[C@@H]1CCCCO[C@@H](CN(C)Cc2ccc(C(=O)O)cc2)[C@H](C)CN([C@H](C)CO)C(=O)c2cc(NS(=O)(=O)c3cn(C)cn3)ccc2O1	0	·	·	·	·	·	·	·	·
CN1/C(=C\C=C2/C(=O)Oc3ccccc3C2=O)C(C)(C)c2ccccc21	·	·	13*	·	9.6*	-9	31*	45*	24*
CCc1cc(=O)oc2cc(C)c(CN3CCCC3)c(O)c12	3	-4	20*	5	15*	·	18*	-1	8.8*
COc1ccc(-c2cc(=O)oc3c(C)c(OCC(=O)NCCCn4ccnc4)ccc23)cc1	-1	·	38*	-7	19*	-3	26*	-4	32*
CC(C)n1cc(/C=N/Nc2ccc(Cl)c(C(=O)O)c2)c2ccccc21	-4	9	35*	-3	10*	·	8.0*	-4	28*
CCCCc1c(O)nc(SCC(=O)N2CCOCC2)n(-c2ccccc2C)c1=O	-2	0	-1	-16	-3	·	·	·	·
CN1CCN(S(=O)(=O)c2ccc(-c3ccc(Cl)cc3)cc2)CC1	-3	0	42*	-9	11*	·	4	-4	-3
COc1ccc(C(=O)c2c[nH]cc2-c2ccccc2)cc1	4	-10	-1	-11	-2	4	·	·	·
CCCCCCn1c(=O)[nH]c2nc3cc(N)ccc3nc2c1=O	·	·	16*	·	12*	·	15*	31*	13*
